# Test results taken from PubChem BioAssay AID804 (SRMLSC, 2007).
# Out of some 140,000 compounds screened, about 710 (0.51%) were called active. The entries come from a sample that favours actives as a whole. Values without a mark were called inactive.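 Rule for the calls: active = inhibition above a set limit, 3 SD over the mean compound inhibition (cut at about 44% in these data); inactive = the rest.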
# Experiment: growth inhibitors of yeast BB579 in restrictive medium, primary screen, yeast lifespan-shortening project, S. cerevisiae (AID 804)
# Conditions: OD615, 48 h, at 10 µM, stronger effect = higher value
# Method in brief: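 Assay system: S. cerevisiae DeaD strain BB579 yeast. Medium: CSMM-D restrictive synthetic medium containing dextrose (glucose). Times: 4 h cell preincubation, 48 h compound exposure, 30 °C humidified. Signal: OD615 turbidity measurement. Benchmarks: positive control amphotericin B 10 µg/mL.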
row,Compound,inhibition
1,CCN=C1S/C(=C\c2cc(Br)ccc2OCC(=O)OCC)C(=O)N1CC,-14.3%
2,CCN1CCN(C(c2cccnc2)c2cc(Cl)c3cccnc3c2O)CC1 (stereo not given),6.22%
3,O=S(=O)(c1ccc(F)cc1)N1CCN(C(=S)NCc2ccco2)CC1,-18%
4,COc1cc(NC(=O)c2ccccc2NS(=O)(=O)c2ccc(Cl)s2)cc(OC)c1,-5.4%
5,Cc1occc1C(=O)Nc1nnc(C2CCCCC2)s1,-32.1%
6,CC(C)C(=O)Nc1ccc2c3c(cccc13)CC2,-41.5%
7,O=c1[nH]n(-c2cccc(Cl)c2)c2ncccc12,-63.7%
8,Cc1ccc(OC(=O)CCC(=O)Nc2ccc(Br)cc2)cc1,3.42%
9,COc1ccc(CCNC(=O)CSc2nc(-c3ccc(OC)c(OC)c3)ccc2C#N)cc1,-21.2%
10,COc1cc(/C=C(/NC(=O)c2ccc(Cl)cc2Cl)C(=O)O)cc(OC)c1OC,-17.4%
11,Cn1c(-c2ccco2)nc2cc3ccccc3cc21,60.5% (active)
12,CC(C)(C)C1CCC(=NNC(=O)c2cc(-c3ccccc3)n[nH]2)CC1 (stereo not given),-16.9%
13,O=C1c2cccc3cc(Br)cc(c23)C(=O)N1Nc1ccccc1,-67.3%
14,N/C(=N\OC(=O)CC1CCCCC1)c1ccccc1,-2.81%
15,Nc1nc(NC(=O)/C=C/c2ccccc2)nn1-c1ccccc1,-11.2%
16,COc1ccc(-c2[nH]ncc2/C=N/NC(=O)c2cc(Br)ccc2O)c(OC)c1,-15.9%
17,Cc1ccc(-c2nn(C(C)(C)C)c3ncnc(N)c23)cc1,81.2% (active)
18,Cn1c(=O)c(C(=O)Nc2ncccn2)c(O)c2ccccc21,68.5% (active)
19,O=C(Nc1ncccn1)c1cccs1,-21.9%
20,COCCn1c(SCC(=O)Nc2ccc3c(c2)CCC3)nc2ccccc2c1=O,-36.9%
21,C=C1c2cc(CC)ccc2NC(=O)N1c1ccc(C)cc1,23.4%
22,O=C(CSc1ncn[nH]1)Nc1nsc(-c2ccccc2)n1,4.99%
23,CNC(=O)c1cc2c(ccc3ccccc32)oc1=N,87% (active)
24,CCOC(=O)c1ccccc1C(=O)N1CCOCCOCCOCC1,-13.3%
25,O=C(Nc1ccccc1)OCc1cc(-c2ccc(Cl)cc2)on1,-39.2%

row,Compound,inhibition
1,NC(N)=N/N=C/c1ccc(OCc2ccc(Cl)cc2Cl)cc1,99.3% (active)
2,CCOC(=O)c1nn(-c2ccccc2F)c2nc(Nc3ccccc3)cc(=O)n12,-45.6%
3,Cc1cccc(NC(=S)N(CCN(C)C)C(C)c2ccco2)c1 (stereo not given),-21.1%
4,COC(=O)Cn1c2ccc(C)cc2c2nc(C)sc21,43.6% (active)
5,S=C(NCc1ccc(Cl)cc1)NC12CC3CC(CC(C3)C1)C2,50% (active)
6,O=C(COC(=O)c1cc(-c2cccs2)nn1-c1ccccc1)Nc1cc([N+](=O)[O-])ccc1Cl,-30.3%
7,Cc1cc(/C=C2\SC(=Nc3ccc(N4CCOCC4)cc3)N(C)C2=O)c(C)n1-c1cccnc1,-7.27%
8,O=C1Nc2ccccc2C12Nc1ccccc1S2 (stereo not given),-30.7%
9,CCOC(=O)C1CCN(C(=O)/C=C/c2cc(OC)c(OC)c(OC)c2)CC1,-12.6%
10,Nc1nc(SCC(=O)NN(c2ccccc2)c2ccccc2)n[nH]1,-6.56%
11,Cc1ccc2nc(S(=O)(=O)O)[nH]c2c1,-11.6%
12,O=c1c(Cl)c(NCc2ccc(F)cc2Cl)cnn1C12CC3CC(CC(C3)C1)C2,-27.1%
13,CC1=C[C@H]2Cc3cc(C)cc(C)c3S(=O)(=O)[C@@H]2C=C1,-12.4%
14,CN(Cc1ccccc1)C(=O)COC(=O)c1ccccc1Nc1ccccc1,-8.71%
15,CC(C)(C)c1ccc(/C=C/C(=O)Nc2ncccn2)cc1,-6.47%
16,O=C(COC(=O)CSc1nnc(-c2ccc(Cl)cc2)o1)Nc1cc(Cl)cc(Cl)c1,-26.3%
17,Cc1cc(C(=O)OC(C)C(=O)Nc2cccc(S(=O)(=O)N3CCOCC3)c2)c(C)o1 (stereo not given),-42.7%
18,CC(C)n1c(O)c(N=Nc2ccccn2)c2ccccc21,-16.1%
19,CCOC(=O)c1sc2nc(C)nc(SCC(N)=O)c2c1C,-20.9%
20,CCOC(=O)NN1C(=O)c2ccccc2NC1c1ccccc1O (stereo not given),7.28%
21,Cc1cccc(OP(=O)(Nc2c(C)n(C)n(-c3ccccc3)c2=O)Oc2cccc(C)c2)c1,-0.66%
22,Cc1nc2ccc(C(=O)O)cc2[nH]1,44.4% (active)
23,CCS(=O)(=O)N1Cc2ccccc2CC1C(=O)Nc1nc2ccc(F)cc2s1 (stereo not given),-23%
24,N#C/C(=C(/O)COC(=O)COc1ccc(Cl)cc1)c1nc2ccccc2[nH]1,-22.6%
25,CCOC(=O)N1CCN(C(=O)c2cc3c(ccc4ccccc43)oc2=O)CC1,4.59%
